Source: ChEMBL document CHEMBL1275350, “First in class, potent, and orally bioavailable NADPH oxidase isoform 4 (Nox4) inhibitors for the treatment of idiopathic pulmonary fibrosis” (J Med Chem, 2010)
Each block holds one compound with its values, some of them ahead of it.

Columns and labels:
NADPH oxidase 4 = biological target: T1, NADPH oxidase 4 (Homo sapiens, UniProt Q9NPH5); assay: Inhibition of human NOX4 overexpressed in T-REx-293 cell membrane assessed as ROS production by cell free assay in presence of NADPH; conditions: in the assay text read “T-REx-293 cell membrane” for “human PMN cell membrane”
T1 sequence (Q9NPH5 whole entry): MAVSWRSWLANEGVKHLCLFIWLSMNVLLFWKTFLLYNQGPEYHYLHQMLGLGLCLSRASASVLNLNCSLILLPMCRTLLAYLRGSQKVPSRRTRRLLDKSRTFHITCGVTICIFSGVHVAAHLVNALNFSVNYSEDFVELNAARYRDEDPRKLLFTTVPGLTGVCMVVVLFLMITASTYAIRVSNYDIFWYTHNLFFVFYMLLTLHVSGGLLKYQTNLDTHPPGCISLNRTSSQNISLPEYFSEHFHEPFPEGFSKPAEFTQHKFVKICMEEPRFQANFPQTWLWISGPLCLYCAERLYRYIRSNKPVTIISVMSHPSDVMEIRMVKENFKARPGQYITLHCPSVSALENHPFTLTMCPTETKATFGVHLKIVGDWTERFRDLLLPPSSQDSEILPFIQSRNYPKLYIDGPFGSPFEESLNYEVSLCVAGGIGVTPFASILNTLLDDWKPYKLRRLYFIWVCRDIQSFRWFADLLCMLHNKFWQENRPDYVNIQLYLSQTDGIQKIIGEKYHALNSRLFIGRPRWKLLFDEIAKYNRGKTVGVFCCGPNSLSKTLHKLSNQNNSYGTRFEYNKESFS
Procedure, shortened: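 hNOX4 T-REx-293 cells induced with tetracycline (1 μg/mL, 24 h), sonicated in sucrose/NaCl/EGTA PBS buffer pH 7.4, membranes taken from a sucrose gradient. NADPH-triggered ROS measured by Amplex Red/HRP in PBS, with compound at 1 nM–100 μM, 20 min at 37 °C. Ki by Cheng-Prusoff from ≥3 triplicate experiments.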

[1] = Volume of distribution at steady state in Sprague-Dawley rat at 5 mg/kg, iv; type: ADME, organism-based; parameters: dose 5 mg/kg, route intravenous; conditions: in vivo, read-out: Vdss
Procedure, shortened: (§1)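 Parallel design in male rats, three per group. Group 1: 5 mg/kg iv in EDPW (10% EtOH, 10% DMA, 30% PG, 50% water). Group 2: 10 mg/kg oral in aqueous 0.5% CMC with 0.25% Tween 20. Carotid cannula blood drawn up to 24 h. Plasma measured by LC/MS/MS (LLOQ 1.00 ng/mL), noncompartmental analysis.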

[2] = Intrinsic clearance in human liver microsomes assessed as per mg of protein at 0.5 uM; type: ADME, Microsome
Procedure, shortened: (§2)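 Phase I stability assay in pooled liver microsomes (human: male and female; rat: male Sprague-Dawley). Microsomes at 0.5 mg/mL final in 0.1 M phosphate pH 7.4. Compound 0.5 μM final, 0.25% DMSO. Preincubated at 37 °C, reaction started with 1 mM NADPH. Sampled at 0, 5, 15, 30 and 45 min, with a 45 min minus-NADPH control. Methanol quench with internal standard, LC/MS-MS, intrinsic clearance calculated.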

[3] = AUC (infinity) in Sprague-Dawley rat at 5 mg/kg, iv; type: ADME, organism-based; parameters: time infinity, dose 5 mg/kg, route intravenous; conditions: plasma
Procedure, shortened: (§3)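 Parallel design with six male rats: three given 5 mg/kg iv in EDPW (10% EtOH, 10% DMA, 30% PG, 50% water), three given 10 mg/kg orally in aqueous 0.5% CMC with 0.25% Tween 20. Carotid cannula blood sampled up to 24 h. Plasma levels by LC/MS/MS (LLOQ 1.00 ng/mL). Noncompartmental analysis.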

[4] = AUC (infinity) in Sprague-Dawley rat at 10 mg/kg, po; type: ADME, organism-based; parameters: time infinity, dose 10 mg/kg, route oral; conditions: plasma; procedure, shortened: as §3
[5] = Intrinsic clearance in Sprague-Dawley rat liver microsomes assessed per mg of protein at 0.5 uM; type: ADME, Microsome; procedure, shortened: as §2
[6] = Cmax in Sprague-Dawley rat at 5 mg/kg, iv; type: ADME, organism-based; parameters: dose 5 mg/kg, route intravenous; conditions: in vivo; procedure, shortened: as §3
[7] = Half life in Sprague-Dawley rat at 5 mg/kg, iv; type: ADME, organism-based; parameters: dose 5 mg/kg, route intravenous; conditions: in vivo; procedure, shortened: as §3
[8] = Tmax in Sprague-Dawley rat at 10 mg/kg, po; type: ADME, organism-based; parameters: dose 10 mg/kg, route oral; conditions: in vivo; procedure, shortened: as §1
[9] = Clearance in Sprague-Dawley rat at 5 mg/kg, iv; type: ADME, organism-based; parameters: dose 5 mg/kg, route intravenous; conditions: in vivo; procedure, shortened: as §3
[10] = Cmax in Sprague-Dawley rat at 10 mg/kg, po; type: ADME, organism-based; parameters: dose 10 mg/kg, route oral; conditions: in vivo; procedure, shortened: as §3
[11] = Permeability across human Caco-2 cell membrane at 10 uM after 2 hrs; type: ADME, cell-based
Procedure, shortened: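 Caco-2 monolayers grown 20 days in DMEM, used when TEER >800 Ω·cm2. Dosed at 10 μM final in HBSS pH 6.5 with 1% DMSO, apical-to-basolateral and basolateral-to-apical. Incubated 2 h at 37 °C, both compartments sampled, LC-MS/MS with five-point calibration. Papp = (dQ/dt)/(C0A).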

[12] = Clearance in Sprague-Dawley rat at 10 mg/kg, po; type: ADME, organism-based; parameters: dose 10 mg/kg, route oral; conditions: in vivo; procedure, shortened: as §3
[13] = Half life in Sprague-Dawley rat at 10 mg/kg, po; type: ADME, organism-based; parameters: dose 10 mg/kg, route oral; conditions: in vivo; procedure, shortened: as §3
[14] = Oral bioavailability in Sprague-Dawley rat at 10 mg/kg; type: ADME, organism-based; conditions: in vivo; procedure, shortened: as §1

SMILES: Cc1c2c(=O)n(Cc3ccccc3)[nH]c2cc(=O)n1Cc1ccccn1
Ki (NADPH oxidase 4): 463 nM

SMILES: Cc1c2c(=O)n(-c3ccccc3Cl)[nH]c2cc(=O)n1CC#Cc1ccccc1
microsomal CLint at 0.5 µM [5]: 178 µL/min/mg
Ki (NADPH oxidase 4): 158 nM

SMILES: Cc1c2c(=O)n(-c3ccc4nncn4n3)[nH]c2cc(=O)n1Cc1cccc(Oc2ccccc2)c1
Ki (NADPH oxidase 4): > 30000 nM

SMILES: Cc1c2c(=O)n(-c3ccccc3Cl)[nH]c2cc(=O)n1Cc1ccc(S(N)(=O)=O)cc1
Ki (NADPH oxidase 4): 259 nM

SMILES: Cc1c2c(=O)n(-c3ccc(S(=O)(=O)N4CCN(C)CC4)cn3)[nH]c2cc(=O)n1C
Ki (NADPH oxidase 4): 1420 nM

SMILES: Cc1c2c(=O)n(-c3ccccc3F)[nH]c2cc(=O)n1C
Ki (NADPH oxidase 4): 308 nM

SMILES: Cc1c2c(=O)n(-c3ccccc3Cl)[nH]c2cc(=O)n1Cc1cccc(N2CCOCC2)n1
microsomal CLint at 0.5 µM [5]: 71.6 µL/min/mg
Ki (NADPH oxidase 4): 236 nM

SMILES: CC(=O)n1c2cc(=O)n(Cc3cccnc3)c(C)c2c(=O)n1-c1ccccc1Cl
Ki (NADPH oxidase 4): 240 nM

SMILES: Cc1c2c(=O)n(C)[nH]c2cc(=O)n1C
Ki (NADPH oxidase 4): 2180 nM

SMILES: Cn1c(COCc2ccccc2Cl)c2c(=O)n(-c3ccccc3Cl)[nH]c2cc1=O
microsomal CLint at 0.5 µM [2]: 212 µL/min/mg
microsomal CLint at 0.5 µM [5]: 210 µL/min/mg
Papp at 2 h, 10 µM [11]: 62.6 ×10⁻⁶ cm/s
Ki (NADPH oxidase 4): 82 nM

SMILES: COCCn1[nH]c2cc(=O)n(Cc3ccccn3)c(C)c2c1=O
Ki (NADPH oxidase 4): 313 nM

SMILES: Cc1c2c(=O)n(-c3ccccc3)[nH]c2cc(=O)n1CCc1ccccc1
Ki (NADPH oxidase 4): 5230 nM

SMILES: CC(=O)n1c2cc(=O)n(Cc3cccnc3)c(C)c2c(=O)n1-c1ccccc1
Ki (NADPH oxidase 4): 409 nM

SMILES: Cc1c2c(=O)n(-c3ccccc3)[nH]c2cc(=O)n1Cc1ccco1
Ki (NADPH oxidase 4): 9490 nM

SMILES: Cc1c2c(=O)n(Cc3ccc(Cl)cc3)[nH]c2cc(=O)n1Cc1ccccn1
Ki (NADPH oxidase 4): 259 nM

SMILES: Cc1c2c(=O)n(-c3nc4ccccc4s3)[nH]c2cc(=O)n1CCc1c[nH]c2ccccc12
Ki (NADPH oxidase 4): 1840 nM

SMILES: O=c1c2c(CN3CCCC3)n(CCc3ccccn3)c(=O)cc2[nH]n1-c1ccc(F)cc1Cl
Vd [1]: 1.49 L/kg
microsomal CLint at 0.5 µM [2]: 45.4 µL/min/mg
AUC(0-inf) [3]: 3130 ng·h/mL
AUC(0-inf) [4]: 2430 ng·h/mL
microsomal CLint at 0.5 µM [5]: 62.3 µL/min/mg
Cmax [6]: 6190 ng/mL
half-life [7]: 3.3 h
Tmax [8]: 0.33 h
clearance [9]: 26.8 mL/min/kg
Cmax [10]: 2830 ng/mL
Papp at 2 h, 10 µM [11]: 7.3 ×10⁻⁶ cm/s
CL/F [12]: 73.2 mL/min/kg
half-life [13]: 1.13 h
bioavailability [14]: 39%
Ki (NADPH oxidase 4): 114 nM

Second part, the compound after the results:

Ki (NADPH oxidase 4): 218 nM
SMILES: Cc1c2c(=O)n(-c3ccccc3Cl)[nH]c2cc(=O)n1NC(=O)COc1ccc(F)cc1

Vd [1]: 0.8 L/kg
microsomal CLint at 0.5 µM [2]: 49.3 µL/min/mg
AUC(0-inf) [3]: 6530 ng·h/mL
AUC(0-inf) [4]: 3630 ng·h/mL
microsomal CLint at 0.5 µM [5]: 125 µL/min/mg
Cmax [6]: 30400 ng/mL
half-life [7]: 3.47 h
Tmax [8]: 1.17 h
clearance [9]: 12.8 mL/min/kg
Cmax [10]: 558 ng/mL
Papp at 2 h, 10 µM [11]: 35.5 ×10⁻⁶ cm/s
CL/F [12]: 48.7 mL/min/kg
half-life [13]: 3.03 h
bioavailability [14]: 28%
Ki (NADPH oxidase 4): 114 nM
SMILES: Cn1c(COc2ccc(F)cc2)c2c(=O)n(-c3ccccc3Cl)[nH]c2cc1=O

Ki (NADPH oxidase 4): 342 nM
SMILES: Cc1c2c(=O)n(Cc3ccc(F)cc3Cl)[nH]c2cc(=O)n1Cc1ccccn1

Ki (NADPH oxidase 4): 445 nM
SMILES: Cc1c2c(=O)n(CCN3CCOCC3)[nH]c2cc(=O)n1Cc1ccccn1

Ki (NADPH oxidase 4): 326 nM
SMILES: Cc1c2c(=O)n(CCOc3ccc(Cl)cc3)[nH]c2cc(=O)n1Cc1ccccn1

Ki (NADPH oxidase 4): 398 nM
SMILES: CC(=O)n1c2cc(=O)n(Cc3cccnc3)c(C)c2c(=O)n1-c1ccccc1C

Ki (NADPH oxidase 4): > 30000 nM
SMILES: Cc1c2c(=O)n(-c3ccccc3)n(Cc3ccccc3Cl)c2cc(=O)n1CCCN1CCCC1=O

Ki (NADPH oxidase 4): 285 nM
SMILES: COc1cccc(CC(=O)n2c3cc(=O)n(Cc4cccnc4)c(C)c3c(=O)n2-c2ccccc2)c1

Ki (NADPH oxidase 4): 515 nM
SMILES: Cc1c2c(=O)n(-c3ccccc3Cl)[nH]c2cc(=O)n1Cc1ccc(CN2CCN(C)CC2)cc1

Ki (NADPH oxidase 4): 334 nM
SMILES: Cc1c2c(=O)n(CCc3ccccc3)[nH]c2cc(=O)n1Cc1ccccn1

Ki (NADPH oxidase 4): 173 nM
SMILES: Cc1ccccc1-n1[nH]c2cc(=O)n(Cc3ccccn3)c(C)c2c1=O
